Experimental data of several laboratories.
Target: Serine/threonine-protein kinase Sgk2 (SGK2, Homo sapiens, UniProt Q9HBY8)
One construct used (Q9HBY8 1-367): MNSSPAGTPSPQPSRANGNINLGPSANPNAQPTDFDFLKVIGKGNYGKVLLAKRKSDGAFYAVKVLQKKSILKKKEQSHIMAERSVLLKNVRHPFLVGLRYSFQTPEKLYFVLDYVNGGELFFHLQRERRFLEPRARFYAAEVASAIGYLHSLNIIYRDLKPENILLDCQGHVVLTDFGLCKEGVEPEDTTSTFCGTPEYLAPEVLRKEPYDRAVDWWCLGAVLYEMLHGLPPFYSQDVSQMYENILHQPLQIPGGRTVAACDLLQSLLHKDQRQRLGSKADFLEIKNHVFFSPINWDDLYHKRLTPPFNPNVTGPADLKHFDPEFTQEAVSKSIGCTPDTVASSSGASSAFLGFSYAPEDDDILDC

| Compound | observed | action | technique | concentration | quantity | value |
| --- | --- | --- | --- | --- | --- | --- |
| COc1cc(Cl)c(C(=O)N[C@@H](CN[C@H]2CC[C@@H](N)CC2)Cc2ccc(C#N)cc2)cc1-c1ccc(CN[C@H](C)c2ccc(C)cc2)o1 | enzyme activity | inhibitor | – | 1 µM | remaining activity | 82% |
| Cc1nccc(COC(=O)N2C[C@@H]3[C@@H](CNC(=O)c4ccc5[nH]nnc5c4)[C@@H]3C2)n1 | cell-free assay | – | competition with immobilised ligand | 1 µM | remaining binding | 100% |
| Cc1sc(C(=O)NC2COC2)cc1-n1cc(NC(=O)Nc2c(F)cccc2Cl)cn1 | enzyme activity | inhibitor | – | 10 µM | remaining activity | 97.2% |
| CCN(CC)CCNC(=O)c1c(C)[nH]c(/C=C2\C(=O)Nc3ccc(F)cc32)c1C | enzyme activity | inhibitor | – | 10 µM | inhibition | 48% |
| CC(C)(C)c1nc(-c2cccc(NS(=O)(=O)c3c(F)cccc3F)c2F)c(-c2ccnc(N)n2)s1 | enzyme activity | inhibitor | radiometric | 1 µM | remaining activity | 101% |
| COc1cc2ncnc(Nc3ccc(Oc4ccccc4)cc3C)c2cc1OC | enzyme activity | inhibitor | – | 1 µM | inhibition | -4% |
| CNC(=O)c1cc(Oc2ccc(NC(=O)Nc3ccc(Cl)c(C(F)(F)F)c3)cc2)ccn1 | enzyme activity | inhibitor | – | 0.3 µM | inhibition | 3% |
| CCCS(=O)(=O)Nc1ccc(F)c(C(=O)c2c[nH]c3ncc(-c4ccc(Cl)cc4)cc23)c1F | enzyme activity | inhibitor | – | 1 µM | inhibition | < 10% |
| CCN(CC)c1ccc(C2=NNC(=O)CC2C)cc1[N+](=O)[O-] (centres unmarked) | enzyme activity | inhibitor | – | 10 µM | remaining activity | 104% |
| CSc1cccnc1N1CCN(Cc2nc3ccccc3[nH]2)CC1 | cell-free assay | – | competition with immobilised ligand | 1 µM | remaining binding | 81% |
| O=C1NC(=O)c2cc(Nc3ccc(F)cc3)c(Nc3ccc(F)cc3)cc21 | cell-free assay | – | – | 0.5 µM | remaining signal | 99.7% |
| O=C(NS(=O)(=O)c1ccc(NCC2CCOCC2)c([N+](=O)[O-])c1)c1ccc(N2CCN(Cc3ccc(C(F)(F)F)cc3-c3ccc(Cl)cc3)CC2)cc1Oc1cnc2[nH]ccc2c1 | cell-free assay | – | competition with immobilised ligand | 1 µM | remaining binding | 100% |
| CC(C)(O)[C@H]1CC[C@H](Nc2ccc3ncc(-c4cccc(C(F)(F)F)c4)n3n2)CC1 | enzyme activity | inhibitor | – | 1 µM | remaining activity | 96.1% |
| Cn1cnc(Br)c1C1=CN(c2ncnc3[nH]cnc23)CCS1 | enzyme activity | inhibitor | radiometric | 2 µM | inhibition | 82.2% |
| CO[C@H]1CC[C@H](CNc2ccc(S(=O)(=O)NC(=O)c3ccc(N4CCN(CC5=C(c6ccc(Cl)cc6)CC(C)(C)CC5)CC4)cc3Oc3cnc4[nH]ccc4c3)cc2[N+](=O)[O-])CC1 | cell-free assay | – | competition with immobilised ligand | 1 µM | remaining binding | 91% |
| Cc1ccc(NC(=O)c2ccc(C)c(C(F)(F)F)c2)cc1C#Cc1nn(C2CCC(O)CC2)c2ncnc(N)c12 (centres unmarked) | cell-free assay | – | – | 10 µM | remaining signal | 97% |
| Nc1cnc(N2CCc3cc(S(=O)(=O)Nc4c(F)cc(Cl)cc4F)cc(N4CCCC4=O)c32)nc1 | cell-free assay | – | competition with immobilised ligand | 1 µM | remaining binding | 76% |
| CCCOc1ccc(OC)c(F)c1C(=O)c1ccc(C(=O)N[C@@H]2CNC[C@H]2NC(=O)c2ccc3[nH]ncc3c2)cc1 | enzyme activity | inhibitor | – | 50 nM | remaining activity | 72% |
| Nc1c(C(=O)NCc2ccc(C(=O)NCCCC3CCCCC3)cc2)cnn1-c1ccccc1 | cell-free assay | – | competition with immobilised ligand | 0.1 µM | remaining binding | 72% |
| Cc1ccc(Nc2nccc(N(C)c3ccc4c(C)n(C)nc4c3)n2)cc1S(N)(=O)=O | enzyme activity | inhibitor | – | 10 µM | inhibition | 10% |
| CN([C@@H]1CCc2c(CC(=O)O)c3cc(S(C)(=O)=O)ccc3n2C1)S(=O)(=O)c1ccc(F)cc1 | cell-free assay | – | competition with immobilised ligand | 1 µM | remaining binding | 100% |
| O=C(Nc1cnn(-c2csc(C(=O)NC3COC3)c2)c1)Nc1ccccc1Cl | enzyme activity | inhibitor | – | 5 µM | remaining activity | 101% |
| CNc1cccc2cc(C(=O)Nc3ccc(C(=O)O)cc3)c(=O)[nH]c12 | enzyme activity | inhibitor | – | 10 µM | inhibition | -1.2% |
